Measured values taken from ChEMBL document CHEMBL1250451, “Mechanistic insights into a Ca2+-dependent family of alpha-mannosidases in a human gut symbiont” (Nat Chem Biol, 2010).

Tests used:
Format in all cases: protein assay
[1] = substrate: OC[C@H]1O[C@H](O[C@H]2[C@H](O)[C@H](O)[C@@H](O)O[C@@H]2CO)[C@@H](O)[C@@H](O)[C@@H]1O; assay: (§1) Activity of Bacteroides thetaiotaomicron GH92 alpha-mannosidase GH92 alpha-mannosidase 4073 assessed as mannose release after 16 hrs by HPLC
Outline: (§2)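 Yeast mannan or ovalbumin (mostly high-mannose N-glycans) at 1 mg ml−1 was incubated with recombinant IMAC-purified enzyme from E. coli. The methods give enzyme at 2 μM and the table footnote gives 1 μM. Buffer was 100 mM sodium HEPES pH 7.0 with 1 mg ml−1 BSA and 2 mM CaCl2. Aliquots were taken at 1 and 16 h and boiled 10 min. Mannose was measured by HPLC and scored by signal: >500 nC +++, 200–500 ++, <200 +.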

[2] = substrate: O=[N+]([O-])c1ccc(O[C@H]2O[C@H](CO)[C@@H](O)[C@H](O)[C@@H]2O)cc1; assay: as §1; outline: as §2
[3] = substrate: O=[N+]([O-])c1ccc(O[C@H]2O[C@H](CO)[C@@H](O)[C@H](O)[C@@H]2O)cc1; assay: Ratio of Kcat to Km for Bacteroides thetaiotaomicron GH92 alpha-mannosidase GH92 alpha-mannosidase 4073 assessed as mannose release after 16 hrs by HPLC
[4] = substrate: OC[C@H]1O[C@H](O[C@H]2[C@H](O)[C@H](O)[C@@H](O)O[C@@H]2CO)[C@@H](O)[C@@H](O)[C@@H]1O; assay: (§3) Ratio of Kcat to Km for Bacteroides thetaiotaomicron GH92 alpha-mannosidase GH92 alpha-mannosidase 3994 assessed as mannose release after 16 hrs by HPLC
[5] = substrate: O=[N+]([O-])c1ccc(O[C@H]2O[C@H](CO)[C@@H](O)[C@H](O)[C@@H]2O)cc1; assay: as §3
[6] = substrate: O=[N+]([O-])c1ccc(O[C@H]2O[C@H](CO)[C@@H](O)[C@H](O)[C@@H]2O)cc1; assay: Activity of Bacteroides thetaiotaomicron GH92 alpha-mannosidase GH92 alpha-mannosidase 3994 assessed as mannose release after 16 hrs by HPLC
[7] = substrate: OC[C@H]1O[C@H](O[C@H]2[C@@H](O)[C@H](O)[C@@H](CO)O[C@@H]2O)[C@@H](O)[C@@H](O)[C@@H]1O; assay: (§4) Activity of Bacteroides thetaiotaomicron GH92 alpha-mannosidase GH92 alpha-mannosidase 2199 assessed as mannose release after 16 hrs by HPLC
[8] = substrate: O=[N+]([O-])c1ccc(O[C@H]2O[C@H](CO)[C@@H](O)[C@H](O)[C@@H]2O)cc1; assay: as §4
[9] = substrate: OC[C@H]1O[C@H](O[C@H]2[C@@H](O)[C@H](O)[C@@H](CO)O[C@@H]2O)[C@@H](O)[C@@H](O)[C@@H]1O; assay: (§5) Ratio of Kcat to Km for Bacteroides thetaiotaomicron GH92 alpha-mannosidase GH92 alpha-mannosidase 2199 assessed as mannose release after 16 hrs by HPLC
[10] = substrate: O=[N+]([O-])c1ccc(O[C@H]2O[C@H](CO)[C@@H](O)[C@H](O)[C@@H]2O)cc1; assay: as §5

B1: Alpha-1,2-mannosidase, putative (BT_4073) (Bacteroides thetaiotaomicron), Q8A0E8 (protein)
chain: MYKASANILIACSFLWLTACSSAGVVTEDLIPTDYVNPFIGASTSVGAAGVYHGLGKTFPGATTPYGMVQVSPNTITGGDNSSGYSDEHKTIEGFAFTQMSGVGWFGDLGNFLVMPTTGELQKIAGKEDGSIKGYRSSYDKATETAKAGYYSVELTDYKIKVESSATPHCGILQFTFPSNEQSRIQIDLARRVGGTSTSQYVKVLDDYTIQGWMKCTPDGGGWGNGEGNSDYTVYYYAQFSKPLSNYGFWSADIPDEWVRKRDEVVSIPYLTRISQAPVIKDKKELEGKHLGFFTEFPTKEGEQVEMKVGISFVDMEGAANNFKQEIASKNFAQVKQEASDLWNKELSRIRISGGTDDEKTVFYTSLYHTMIDPRIYTDVDGRYIGGDKKVHEQDGTFTKRTIFSGWDVFRSQFPLQAMINPRLVSDALNSLITMADQSRREYYERWELLNSYSGCMIGNPALSVLADAYMKGIRTYDVEKAYQYAVNTSAKFGNDSLGYTPEPLSISYTLEYAYADWCVAQLAKALGKEEDAKRFYEKGQAYRNMFDAEKGWFRPRNADGSWKAWPENALTEEWYGCIESNAYQQGWFVPHDVPGMVELMGGKEEVIANLTNLFDHTPSDMLWNDYYNHANEPVHFVPFLFNQLDVPWYTQKWTRYICKNAYANKVEGIVGNEDVGQMSAWYILAASGIHPSCPGNTRMEITSPVFDKVEFNLDSKYHQGKVFTIIAHNNNTNNLYIQKALLNGKEYNKCYLDFAEIAAGGTLELFMGDKPNTEWGVLSNI
- Km [1]: 270 µM
- Km [2]: 1800 µM
- kcat [2]: 0.0045 s⁻¹
- kcat/Km [3]: 2.33 M⁻¹ s⁻¹

B2: Alpha-1,2-mannosidase (BT_3994) (Bacteroides thetaiotaomicron), Q8A0M7 (protein)
chain: MKTPIYLLLIVCIFASCNTKQTQAEIDYTSYVNPFIGTDFTGNTYPGAQAPFGMVQLSPDNGLPGWDRISGYFYPDSTIAGFSHTHLSGTGAGDLYDISFMPVTLPYKEAEAPLGIYSKFSHDEESAYAGYYQVRLKDYHINVELTATERCGIQRYTFPKAEAAIFLNLKKAMNWDFTNDSHIEVVDSVTIQGYRYSDGWARDQRIYFRTRFSKPFDKVELDTTAIIKDKQHIGTAVIARFDFHTEEGEQILVNTAISGVSMEGAAKNLQAEVPENDFDKYLAETKANWNRQLGKIEVEGDNQDDKVNFYTALYHSMIAPTIYSDVDGAYYGPDKKVHQSDGWVNYSTFSLWDTYRAAHPLFTYTEPERVNDMVKSFIAFFEQNGRLPVWNFYGSETDMMIGYHAVPVIVDAYLKGIGNFDAEKALAACVATANLDNYRGIGLYKQLGYIPYNVTDHYNAENWSLSKTLEYAFDDYCIAEMANKMGKKEIADEFYKRSQNYKNVYNPATSFMQPRDDKGNFIKDFKADEYTPHICESNGWQYFWSVQHDIDGLIDLTGGKNRFAEKLDSMFTYHPAADEELPIFSTGMIGQYAHGNEPSHHVIYLFNAVGQQNLTQKYVAKVMNELYKNEPAGLCGNEDCGQMSAWYVFSAMGFYPVNPVSGKYEIGTPLFPEMKLHLANGKTFTVLAPKVSKENIYIQSIKVDGQPYNKTYLTHEQIMSGTTVEFEMGNTPLVEVEFEEQTQ
- kcat/Km [4]: 0.0833 M⁻¹ s⁻¹
- kcat/Km [5]: 433 M⁻¹ s⁻¹
- Km [6]: 3700 µM
- kcat [6]: 1.57 s⁻¹

B3: Alpha-1,2-mannosidase (BT_2199) (Bacteroides thetaiotaomicron), Q8A5N9 (protein)
chain: MVTRLFFLSICFPFLLTSCQQSKKTVEFVDYVNPLMGTESTFAFSHGNTYPAVAVPWGMNFWSPQTGENGSGWMYTYTDSLMRGFRQTHQPSPWINDYGTFSIMPLAGELKMSHKERLVPFSHQQEKATPYNYSVTFNNGLQTSLSATSRGAVFEVSFPEKEDQYVVVDAYNGGSSITIEPEKRLVKGATRYNNGGVPDNFANYFMMEFSHPVIEYGTYNGDTLLHHQTDVAADYTCAYLKFDVPAGEKLTIRTASSFISPEQAAINFNREVADADVQLISGKAREQWNNYLGRVEAEGGTDEQLRTFYSCLYRTLLFPREFYEFDSQGNPVYYSPYDGNVHDGYMYTDNGFWDTFRAVHPLFTLLYPEVSERVTQSIINAYNESGFMPEWASPGHRGCMIGNNSVSLLVDAWMKGIQTVDAEKALEAMIHQTQARHAEIASVGRDGFEYYDKLGYVPYPEVPEATAKTLEYAYADWCIARFAESLGKQDIADQYYQKAPNYRNLYYPEHGFMWTKDAKGNWRDRFDATEWGGPFTEGSSWHWTWSVFHDPEGLSELMGGHEPMIARLDSMFVAPNTYNYGTYGFVIHEIAEMVALNMGQYAHGNQPVQHAIYLYDYIGQPWKTQYHLRNVMDKLYNSGSKGYCGDEDNGQTSAWYVFSAMGFYPVCPGMPEYAIGSPLFKKVTLHLPEGKNFVVSAADNAADRPYIRKALLNGQEFTRNYLTHDELKQGGELNLSMDSVPNQQRGTQPADFPYSYSK
- kcat [7]: 40 s⁻¹
- Km [8]: 7500 µM
- kcat [8]: 0.105 s⁻¹
- kcat/Km [9]: 60000 M⁻¹ s⁻¹
- kcat/Km [10]: 14 M⁻¹ s⁻¹
